Experimental data from paper PMC7938327 (Journal of medicinal chemistry, 2017).
“Also recorded” adds a separate entry of the source.

How the values were obtained:
[1] = molecular target: T1, human recombinant ATX (Homo sapiens, UniProt Q13822); assay: ATX nucleotide pyrophosphatase activity, pNP-TMP hydrolysis; assay type: biochemical; conditions: 1 mM pNP-TMP, 4 nM ATX, compound 0 to 1 μM
Summary of the method: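 Human recombinant FLAG-tagged ATX was expressed in Sf9 insect cells and purified on anti-FLAG resin. Absorbance at 405 nm was read every 2 min for 1 h.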

[2] = molecular target: T1, human recombinant ATX; assay: ATX lysophospholipase D activity, FS-3 hydrolysis; assay type: biochemical; conditions: for mechanism: FS-3 0 to 10 μM, inhibitor 0, 0.5 × IC50 or 2 × IC50, best global fit
[3] = In vitro stability in 4T1 cell culture by LC-MS; assay type: in vitro ADME, mouse; conditions: 40 h of exposure to 4T1 cells
[4] = tested on: A2058 human melanoma cells; assay: ATX-mediated in vitro invasion assay; assay type: cell-based; conditions: exogenous LPC and recombinant ATX; for inhibition of A2058 cell invasion, screen at 10 μM: compared with 30; for inhibition of A2058 cell invasion (in words): dose–response
[5] = molecular target: T2, purified recombinant ENPP6 (Homo sapiens, UniProt Q6UWR7); assay: ENPP6 inhibition, pNPPC hydrolysis; assay type: biochemical; conditions: 10 μM pNPPC, 10 nM ENPP6, compound 0 to 10 μM; data not shown
T2 sequence (Q6UWR7 23-440): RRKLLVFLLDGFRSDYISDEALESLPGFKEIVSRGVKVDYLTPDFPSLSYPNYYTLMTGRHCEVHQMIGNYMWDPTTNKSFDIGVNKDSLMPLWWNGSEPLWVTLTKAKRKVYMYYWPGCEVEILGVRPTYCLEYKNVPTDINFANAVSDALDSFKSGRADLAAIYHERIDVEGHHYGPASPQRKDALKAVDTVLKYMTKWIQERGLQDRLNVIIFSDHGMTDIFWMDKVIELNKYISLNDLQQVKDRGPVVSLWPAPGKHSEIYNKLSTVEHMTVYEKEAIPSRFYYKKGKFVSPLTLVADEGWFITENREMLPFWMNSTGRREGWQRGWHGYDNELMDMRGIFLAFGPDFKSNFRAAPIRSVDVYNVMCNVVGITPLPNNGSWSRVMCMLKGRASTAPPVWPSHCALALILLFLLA
Summary of the method: (§1)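 Purified recombinant enzyme (0 or 10 nM) was incubated with 10 μM pNPPC and 0–10 μM test compound in triplicate wells. Buffers were 100 mM Tris, 500 mM NaCl, 0.05% Triton, pH 9.0 for ENPP6, and 50 mM Tris, 150 mM NaCl, 10 mM taurocholate, pH 8.5 for ENPP7. Absorbance at 405 nm was read every 2 min for 1 h.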

[6] = tested on: 4T1 breast cancer cell line; assay: Chemoresistance of 4T1 cells to paclitaxel; assay type: cell-based, mouse; conditions: for LD50 to PT with ATX inhibitor pretreatment: 24 h pretreatment with 3 μM compound, then PT 48 h
[7] = tested on: 4T1-TaxR cancer stem-like cells (mammospheres); assay: 4T1-TaxR mammosphere viability with paclitaxel; assay type: cell-based, mouse; conditions: for resensitization of cancer stem-like cells to PT (in words): 4T1-TaxR cells; for further reduction of cell viability compared to PT alone: 4T1-TaxR mammospheres, PT 100 nM, compound 5 μM, 3 days
[8] = molecular target: T3, purified recombinant ENPP7 (Homo sapiens, UniProt Q6UWV6); assay: ENPP7 inhibition, pNPPC hydrolysis; assay type: biochemical; conditions: 10 μM pNPPC, 10 nM ENPP7, compound 0 to 10 μM; data not shown
T3 sequence (Q6UWV6 22-458): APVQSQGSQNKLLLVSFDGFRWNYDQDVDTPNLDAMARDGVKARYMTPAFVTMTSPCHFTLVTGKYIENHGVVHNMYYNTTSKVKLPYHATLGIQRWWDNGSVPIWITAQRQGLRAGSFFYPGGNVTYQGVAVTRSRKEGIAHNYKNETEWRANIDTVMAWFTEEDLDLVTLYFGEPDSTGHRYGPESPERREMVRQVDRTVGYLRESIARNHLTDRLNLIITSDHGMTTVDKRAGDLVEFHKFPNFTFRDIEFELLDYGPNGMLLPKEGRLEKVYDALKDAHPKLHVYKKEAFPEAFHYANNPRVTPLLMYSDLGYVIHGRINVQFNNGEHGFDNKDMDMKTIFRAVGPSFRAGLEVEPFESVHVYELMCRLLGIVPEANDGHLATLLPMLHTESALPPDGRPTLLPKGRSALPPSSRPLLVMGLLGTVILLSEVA
Summary of the method: as §1

[9] = molecular target: LPA1 (Homo sapiens, UniProt Q92633); assay: LPA-mediated Ca2+ mobilization, LPA1 RH7777 cells; assay type: cell-based; conditions: for antagonist activity at LPA1 (in words): LPA1-elicited Ca2+ responses
Sequence of LPA1 (Q92633 whole entry, species assumed): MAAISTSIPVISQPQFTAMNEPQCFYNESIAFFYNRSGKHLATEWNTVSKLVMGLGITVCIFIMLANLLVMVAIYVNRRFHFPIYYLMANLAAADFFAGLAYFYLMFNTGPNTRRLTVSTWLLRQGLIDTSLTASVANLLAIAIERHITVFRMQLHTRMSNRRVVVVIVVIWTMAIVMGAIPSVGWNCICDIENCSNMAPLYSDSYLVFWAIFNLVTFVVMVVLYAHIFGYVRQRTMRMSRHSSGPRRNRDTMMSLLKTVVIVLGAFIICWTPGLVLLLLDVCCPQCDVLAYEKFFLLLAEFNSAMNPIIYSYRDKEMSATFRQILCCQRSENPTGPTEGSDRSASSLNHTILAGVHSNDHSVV
Summary of the method: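 Rat hepatoma RH7777 cells stably expressing LPA1 were seeded at 5 × 10^4 per well on poly-L-lysine, left overnight, then serum-deprived 4 h in HEPES-Krebs buffer pH 7.4. Cells were loaded 30 min with 4.5 μg/mL Fura-2AM plus 0.45% Pluronic F-127. […] The 340/510 and 380/510 nm ratio was read every 3.42 s for 70 s, normalized to LPA Emax, and fitted by variable-slope regression for IC50.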

[10] = molecular target: LPA2 (Homo sapiens, UniProt Q9HBW0); assay: LPA-mediated Ca2+ mobilization, LPA2 MEF cells; assay type: cell-based; conditions: read-out: LPA2 Emax
Sequence of LPA2 (Q9HBW0 whole entry, species assumed): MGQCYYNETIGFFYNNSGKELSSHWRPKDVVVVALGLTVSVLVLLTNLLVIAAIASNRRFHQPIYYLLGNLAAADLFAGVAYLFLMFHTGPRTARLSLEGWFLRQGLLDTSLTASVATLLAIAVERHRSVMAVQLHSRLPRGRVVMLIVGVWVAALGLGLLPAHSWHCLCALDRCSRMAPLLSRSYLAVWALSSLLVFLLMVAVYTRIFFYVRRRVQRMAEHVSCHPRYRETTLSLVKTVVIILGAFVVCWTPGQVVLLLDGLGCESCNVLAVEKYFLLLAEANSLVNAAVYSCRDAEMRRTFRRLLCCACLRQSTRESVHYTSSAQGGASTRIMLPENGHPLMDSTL

[11] = molecular target: LPA5 (Homo sapiens, UniProt Q9H1C0); assay: LPA-mediated Ca2+ mobilization, LPA5 B103 cells; assay type: cell-based; conditions: LPA 18:1 alone; normalized to percentage of LPA 18:1 Emax
Sequence of LPA5 (Q9H1C0 whole entry, species assumed): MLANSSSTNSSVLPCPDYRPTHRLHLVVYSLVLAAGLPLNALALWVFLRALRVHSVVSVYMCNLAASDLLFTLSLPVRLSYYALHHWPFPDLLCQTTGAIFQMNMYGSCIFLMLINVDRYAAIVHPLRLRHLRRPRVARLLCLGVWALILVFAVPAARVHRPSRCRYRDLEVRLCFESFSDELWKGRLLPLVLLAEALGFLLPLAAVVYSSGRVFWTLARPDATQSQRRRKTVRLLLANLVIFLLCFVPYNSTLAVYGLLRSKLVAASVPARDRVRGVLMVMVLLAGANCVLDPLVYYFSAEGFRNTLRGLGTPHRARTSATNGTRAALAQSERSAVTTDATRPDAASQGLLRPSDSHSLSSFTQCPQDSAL

[12] = molecular target: LPA4 (Homo sapiens, UniProt Q99677); assay: LPA-mediated Ca2+ mobilization, LPA4 CHO cells; assay type: cell-based; conditions: read-out: LPA4 Emax
Sequence of LPA4 (Q99677 whole entry, species assumed): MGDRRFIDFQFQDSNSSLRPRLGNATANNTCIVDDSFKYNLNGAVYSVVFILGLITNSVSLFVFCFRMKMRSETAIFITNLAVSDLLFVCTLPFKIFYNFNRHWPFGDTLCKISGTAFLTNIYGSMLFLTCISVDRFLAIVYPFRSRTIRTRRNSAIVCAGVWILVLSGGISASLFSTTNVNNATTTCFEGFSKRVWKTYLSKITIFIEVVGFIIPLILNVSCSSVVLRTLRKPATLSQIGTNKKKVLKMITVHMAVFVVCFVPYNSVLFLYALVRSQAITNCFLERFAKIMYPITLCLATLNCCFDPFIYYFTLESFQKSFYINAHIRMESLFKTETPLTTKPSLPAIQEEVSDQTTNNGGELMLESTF

[13] = molecular target: T4, LPA3 (Homo sapiens, UniProt Q9UBY5); assay: LPA-mediated Ca2+ mobilization, LPA3 RH7777 cells; assay type: cell-based; conditions: RH7777, read-out: LPA3 Emax
T4 sequence (Q9UBY5 1-353): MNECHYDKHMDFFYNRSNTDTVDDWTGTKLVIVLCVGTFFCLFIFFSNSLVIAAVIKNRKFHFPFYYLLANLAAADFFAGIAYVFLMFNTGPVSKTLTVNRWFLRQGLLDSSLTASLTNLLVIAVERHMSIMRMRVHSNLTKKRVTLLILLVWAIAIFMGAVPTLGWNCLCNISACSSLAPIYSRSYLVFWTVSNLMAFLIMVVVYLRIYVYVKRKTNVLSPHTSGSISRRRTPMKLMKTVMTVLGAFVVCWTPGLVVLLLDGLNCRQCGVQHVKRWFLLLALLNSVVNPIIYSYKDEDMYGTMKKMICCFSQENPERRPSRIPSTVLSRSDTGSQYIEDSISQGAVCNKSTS

## O=C(Nc1cccc(F)c1)c1cc(S(=O)(=O)N2CCOCC2)c(Cl)cc1Cl [Compound 3, 2,4-Dichloro-N-(3-fluorophenyl)-5-(morpholinosulfonyl)-benzamide]
[1]
  pNP-TMP inhibition: none
[2]
  mechanism: competitive
[3]
  in vitro stability (in words): significant stability

## O=C(Nc1ccc(F)c(F)c1)c1cc(S(=O)(=O)N2CCOCC2)c(Cl)cc1Cl [Compound 3a, 2,4-Dichloro-N-(3,4-difluorophenyl)-5-(morpholinosulfonyl)-benzamide]
[1]
  pNP-TMP inhibition: none
[2]; ATX, FS-3
  fold IC50 improvement relative to parent compound 3: 4 fold
[2]
  mechanism: competitive
[4]
  inhibition of A2058 cell invasion, screen at 10 μM: as effective as 30
  inhibition of A2058 cell invasion (in words): inhibit ATX-dependent invasion; also recorded: dose dependently decreased A2058 cell invasion

## O=C(Nc1cc(F)c(F)c(F)c1)c1cc(S(=O)(=O)N2CCOCC2)c(Cl)cc1Cl [Compound 3b, 2,4-Dichloro-5-(morpholinosulfonyl)-N-(3,4,5-trifluorophenyl)-benzamide]
[1]
  pNP-TMP inhibition: sparing effects on hydrolysis of the nucleotide substrate pNP-TMP and none
[5]
  inhibitory activity for ENPP6: lack inhibitory action
[6]
  LD50 to PT with ATX inhibitor pretreatment: 127 nM
[2]
  mechanism: competitive
[3]
  in vitro stability (in words): significant stability
[7]
  resensitization of cancer stem-like cells to PT (in words): potently reduced in vitro chemotherapeutic resistance; also recorded: effectively resensitized
  further reduction of cell viability compared to PT alone: 25–30%
[8]
  inhibitory activity for ENPP7: lack inhibitory action
[9]
  antagonist activity at LPA1 (in words): weak antagonist action; also recorded: exhibited antagonist activity; also recorded: effective in antagonizing LPA1-elicited Ca^2+ responses
[4]
  inhibition of A2058 cell invasion, screen at 10 μM: as effective as 30
  inhibition of A2058 cell invasion (in words): inhibit ATX-dependent invasion; also recorded: dose dependently decreased A2058 cell invasion

## O=C(Nc1cc(F)c(Cl)c(F)c1)c1cc(S(=O)(=O)N2CCOCC2)c(Cl)cc1Cl [Compound 3f, 2,4-Dichloro-N-(4-chloro-3,5-difluorophenyl)-5-(morpholinosulfonyl)benzamide]
[1]
  pNP-TMP inhibition: none
[5]
  inhibitory activity for ENPP6: lack inhibitory action
[6]
  LD50 to PT with ATX inhibitor pretreatment: 66 nM
[2]
  mechanism: competitive
[3]
  in vitro stability (in words): significant stability
[8]
  inhibitory activity for ENPP7: lack inhibitory action
[9]
  antagonist activity at LPA1 (in words): weak antagonist action; also recorded: exhibited antagonist activity; also recorded: effective in antagonizing LPA1-elicited Ca^2+ responses
[4]
  inhibition of A2058 cell invasion, screen at 10 μM: as effective as 30
  inhibition of A2058 cell invasion (in words): dose dependently decreased A2058 cell invasion

## O=C(Nc1cc(Cl)c(F)c(Cl)c1)c1cc(S(=O)(=O)N2CCOCC2)c(Cl)cc1Cl [Compound 3g, 2,4-Dichloro-N-(3,5-dichloro-4-fluorophenyl)-5-(morpholinosulfonyl)benzamide]
[1]
  pNP-TMP inhibition: none
[2]; ATX, FS-3
  fold higher potency of 3g over 3f: 2 fold
[2]
  mechanism: competitive
[9]
  antagonist activity at LPA1 (in words): exhibited antagonist activity; also recorded: effective in antagonizing LPA1-elicited Ca^2+ responses

## O=S(=O)(c1cc(C(=S)Nc2cc(F)c(F)c(F)c2)c(Cl)cc1Cl)N1CCOCC1 [Compound 14, 2,4-Dichloro-5-(morpholinosulfonyl)-N-(3,4,5-trifluorophenyl)-benzothioamide]
[1]
  pNP-TMP inhibition: none
[2]; ATX, FS-3
  fold IC50 improvement relative to parent compound 3: 3 fold
[2]
  mechanism: competitive
[2]; FS-3 substrate
  ATX inhibitory activity (in words): retained similar inhibitory activity as the amide analogues
[3]
  in vitro stability (in words): significant stability
[4]
  inhibition of A2058 cell invasion, screen at 10 μM: as effective as 30
  inhibition of A2058 cell invasion (in words): inhibit ATX-dependent invasion; also recorded: dose dependently decreased A2058 cell invasion

## CCCCCCCC/C=C\CCCCCCCC(=O)OCC(O)COP(=O)(O)O (centres unmarked) [LPA 18:1]
[10]
  Emax: 100%
[11]
  LPA5 μEmax: 100.00 ± 0.00
[12]
  Emax: 100%
[9]; RH7777, read-out: LPA1 Emax
  Emax: 100%
[13]
  Emax: 100%

## CC(=O)O[C@H]1C(=O)[C@@]2(C)[C@H]([C@H](OC(=O)c3ccccc3)[C@]3(O)C[C@H](OC(=O)[C@H](O)[C@@H](NC(=O)c4ccccc4)c4ccccc4)C(C)=C1C3(C)C)[C@]1(OC(C)=O)CO[C@@H]1C[C@@H]2O [PT, paclitaxel, reference compound]
[6]; PT 48 h, no ATX inhibitor
  PT LD50 for reducing cell growth by 50%, applied alone: 202 nM

## CCCCCCCCCCCCCCCc1ccc(CP(=O)(O)O)cc1 [compound 30, (4-pentadecylbenzyl)phosphonic acid, reference compound]
[7]
  resensitization of cancer stem-like cells to PT (in words): effectively resensitized
  further reduction of cell viability compared to PT alone: 25–30%
